Experimental data reported in ChEMBL document CHEMBL1158001, “Cytotoxic isoprenylated flavans of Broussonetia kazinoki” (1999).
Values after ≈ are worked out from the molar mass of the structure shown. *1 amine or outer side, *2 acyl side, *3 side chain or, on linkers, in order; H or OH if unused. Where a SMILES comes first, the peptide text is derived from it. Bridges are numbered along the chain shown (N, C = ends). Roman numbers before positions name the chains, in order. [ ]: non-standard residue; d: D form. Actinocin(1to9) = Cc1c2oc3c(C)ccc(C(=O)[*:2])c3nc-2c(C(=O)[*:1])c(N)c1=O; NMeV = CN[C@H](C(=O)O)C(C)C; Sar = CNCC(=O)O

Assays:
[1] = Cytotoxicity against human PLC/PRF/5 cells after 6 days by MTT assay; assay type: functional; settings: PLC-PRF-5, 144 h, read-out: ED50 (the source's name)
Procedure, shortened: (§1)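 Cells kept in DMEM with 10% FBS, 2 mM L-glutamine, penicillin and streptomycin. 1-3 × 10^3 cells/100 µL, attached 6 h, then fresh medium with a concentration series for 6 days at 37 °C in CO2, plus 10 mM HEPES pH 7.3. MTT (1 mg/mL in PBS) added for 4 h, formazan dissolved in DMSO, A550 read.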

212 (Mus musculus) = test: Cytotoxicity against mouse 212 cells after 6 days by MTT assay; settings: 144 h, read-out: ED50 (the source's name)
HT-3 = test: Cytotoxicity against human HT-3 cells after 6 days by MTT assay; assay type: functional; settings: for EC50: Homo sapiens, HT-3, 144 h, read-out: ED50 (the source's name); procedure, shortened: as §1
SiHa = test: Cytotoxicity against human SiHa cells after 6 days by MTT assay; assay type: functional; settings: for EC50: Homo sapiens, SiHa, 144 h, read-out: ED50 (the source's name); procedure, shortened: as §1
Ca-Ski = test: Cytotoxicity against human CaSki cells after 6 days by MTT assay; assay type: functional; settings: 144 h, read-out: ED50 (the source's name); procedure, shortened: as §1
T-24 = test: Cytotoxicity against human T24 cells after 6 days by MTT assay; assay type: functional; settings: T-24, 144 h, read-out: ED50 (the source's name); procedure, shortened: as §1

`C=CC(C)(C)c1cc(CCCc2cc(O)c3c(c2CC=C(C)C)CCC(C)(C)O3)c(O)cc1O` [KAZINOL D] showed an EC50 [1] of 3.3 µg/mL (≈ 7.1 µM), an EC50 (212 (Mus musculus)) of 7 µg/mL (≈ 15.1 µM) and an EC50 (HT-3) of 3.6 µg/mL (≈ 7.75 µM).
For `Oc1ccc(C2CCc3ccc(O)cc3O2)cc1` (stereo not given), the EC50 (SiHa) was 8.9 µg/mL (≈ 36.7 µM), the EC50 (HT-3) was 11.6 µg/mL (≈ 47.9 µM) and the EC50 (Ca-Ski) was 17.4 µg/mL (≈ 71.8 µM).
In the case of `Cc1c2oc3c(C)ccc(C(=O)N[C@@H]4C(=O)N[C@H](C(C)C)C(=O)N5CCC[C@H]5C(=O)N(C)CC(=O)N(C)[C@@H](C(C)C)C(=O)O[C@@H]4C)c3nc-2c(C(=O)N[C@@H]2C(=O)N[C@H](C(C)C)C(=O)N3CCC[C@H]3C(=O)N(C)CC(=O)N(C)[C@@H](C(C)C)C(=O)O[C@@H]2C)c(N)c1=O` [DACTINOMYCIN] (I: T[dV]P[Sar][NMeV] / II: T[dV]P[Sar][NMeV]; ester I:1-I:C, II:1-II:C; linker I:N-II:N via Actinocin(1to9)), the EC50 [1] is reported as 0.0014 µg/mL (≈ 0.00112 µM), the ED50 (SiHa) is reported as 8.1 ×10⁻⁴ ug/ml and the ED50 (HT-3) is reported as 5.6 ×10⁻⁴ ug/ml. The EC50 (T-24) was 0.0015 µg/mL (≈ 0.00119 µM) and the EC50 (Ca-Ski) was 0.0019 µg/mL (≈ 0.00151 µM).
Molecule `C=CC(C)(C)c1cc(CCCc2cc(O)c3c(c2CC=C(C)C)C=CC(C)(C)O3)c(O)cc1O` [KAZINOL K] has an EC50 (HT-3) of 8.6 µg/mL (≈ 18.6 µM).
`C=CC(C)(C)c1cc2c(cc1O)OC(c1cc(CC=C(C)C)c(O)c(O)c1CC=C(C)C)CC2` (stereo not given) [KAZINOL Q] gave an EC50 [1] of 3.5 µg/mL (≈ 7.57 µM), an EC50 (SiHa) of 4.7 µg/mL (≈ 10.2 µM) and an EC50 (212 (Mus musculus)) of 3.8 µg/mL (≈ 8.21 µM). For the same molecule, the EC50 (HT-3) was 4.3 µg/mL (≈ 9.29 µM) and the EC50 (T-24) was 2.3 µg/mL (≈ 4.97 µM).
`C=CC(C)(C)c1cc2c(cc1O)OC(c1cc(O)c3c(c1CC=C(C)C)CC(O)C(C)(C)O3)CC2` (stereo not given) showed an EC50 (SiHa) of 9.3 µg/mL (≈ 19.4 µM), an EC50 (HT-3) of 9.3 µg/mL (≈ 19.4 µM) and an EC50 (Ca-Ski) of 8.2 µg/mL (≈ 17.1 µM).
